How the values were obtained:
Format in all cases: functional
[1] = In vitro ability to protect human LDL against Cu2+-induced peroxidation. (concentration inhibiting 50% of the Cu2+ induced lipid peroxidation)
Outline: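 Human LDL (120 µg/mL) oxidized with 10 µM CuSO4 as initiator for 4 h in the presence of compound. Lipid peroxidation read out as TBARS. IC50 is the concentration inhibiting TBARS formation by 50%.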

[2] = species on record: Homo sapiens; assay: Antioxidant effect on the Cu2+-mediated oxidation and apoB-100 fragmentation in LDL after incubation with 20 uM of compound
Outline: (§1)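 LDL (240 µg/mL in PBS) incubated 12 h at 37 °C with 5 µM CuSO4, with or without compound. About 2.0 µg LDL protein run on 4% SDS-PAGE and stained with Coomassie Brilliant Blue R250. ApoB-100 band quantified by densitometry as peak area (absorbance units per mm). Also reported as percent remaining apoB-100 relative to intact apoB-100 of native LDL incubated without CuSO4.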

[3] = species on record: Homo sapiens; assay: Antioxidant effect on the Cu2+-mediated oxidation and apoB-100 fragmentation in LDL after incubation with 5 uM of compound; outline: as §1
[4] = species on record: Homo sapiens; assay: Antioxidant effect on the Cu2+-mediated oxidation and apoB-100 fragmentation in LDL after incubation with 10 uM of compound; outline: as §1
[5] = species on record: Homo sapiens; assay: Antioxidant effect on the Cu2+-mediated oxidation andapoB-100 fragmentation in LDL after incubation with 20 uM of compound; outline: as §1
[6] = species on record: Homo sapiens; assay: Antioxidant effect on the Cu2+-mediated oxidation andapoB-100 fragmentation in LDL after incubation with 10 uM of compound; outline: as §1
[7] = species on record: Homo sapiens; assay: Antioxidant effect on the Cu2+-mediated oxidation andapoB-100 fragmentation in LDL after incubation with 5 uM of compound; outline: as §1

IC50 [1] [nM] | SMILES | further results
700 | CC(C)c1cc(C2CC(c3cc(C(C)(C)C)c(O)c(C(C)(C)C)c3)=NN2)cc(C(C)C)c1O (stereo not drawn) | –
700 | CC(C)(C)c1cc(-c2cc(-c3cc(C(C)(C)C)c(O)c(C(C)(C)C)c3)[nH]n2)cc(C(C)(C)C)c1O | –
300 | CC(C)(C)c1cc(C2=NNC(c3ccc(O)c([N+](=O)[O-])c3)C2)cc(C(C)(C)C)c1O (stereo not drawn) | –
600 | CC(C)(C)c1cc(C2=NNC(c3cc(-c4ccccc4)c(O)c(-c4ccccc4)c3)C2)cc(C(C)(C)C)c1O (stereo not drawn) | –
600 | Cc1cc(C2CC(c3cc(C(C)(C)C)c(O)c(C(C)(C)C)c3)=NN2)c(C)c(C)c1O (stereo not drawn) | –
200 | CC(C)(C)c1cc(C2=NNC(c3cc(F)c(O)c(F)c3)C2)cc(C(C)(C)C)c1O (stereo not drawn) | –
600 | CC(C)(Sc1cc(C(C)(C)C)c(O)c(C(C)(C)C)c1)Sc1cc(C(C)(C)C)c(O)c(C(C)(C)C)c1 [PROBUCOL] | Area [2]: 9.22 AU mm-1; Area [3]: 0 AU mm-1; Area [4]: 4.73 AU mm-1
300 | CC(C)(C)c1cc(C2=NNC(c3ccc(O)c(O)c3)C2)cc(C(C)(C)C)c1O (stereo not drawn) | –
200 | COc1cc(C2CC(c3cc(C(C)(C)C)c(O)c(C(C)(C)C)c3)=NN2)ccc1O (stereo not drawn) | –
200 | Cc1cc(C2CC(c3cc(C(C)(C)C)c(O)c(C(C)(C)C)c3)=NN2)cc(C)c1O (stereo not drawn) | –
200 | CC(C)(C)c1cc(C2=NNC(c3ccc(O)cc3)C2)cc(C(C)(C)C)c1O (stereo not drawn) | –
100 | CC(C)(C)c1cc(C2=NNC(c3cc(C(C)(C)C)c(O)c(C(C)(C)C)c3)C2)cc(C(C)(C)C)c1O (stereo not drawn) | Area [5]: 9.97 AU mm-1; Area [6]: 9.26 AU mm-1; Area [7]: 5.63 AU mm-1
